From ChEMBL document CHEMBL2311361, “Diminutive effect on T and B-cell proliferation of non-cytotoxic α-santonin derived 1,2,3-triazoles: a report” (Eur J Med Chem, 2013)

What was measured:
[1] = Cytotoxicity against in Balb/c mouse B cells at 10^-6 M after 48 hrs by MTT assay; type: cell-based; details: 1 µM
In short: (§1)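 Spleens taken aseptically from Balb/c mice (18–22 g). Single-cell suspension made in incomplete RPMI, RBCs lysed with Tris-ammonium chloride, cells washed, resuspended in complete RPMI and checked for viability by trypan blue. Cells seeded at 1 × 10⁶ cells/mL. Compounds in DMSO tested at 1×10⁻⁴, 1×10⁻⁵ and 1×10⁻⁶ M, 48 h, 37 °C, 5% CO₂.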

[2] = Immunostimulant activity in Balb/c mouse T cells assessed as inhibition of concanavalin A-induced cell proliferation at 10^-4 M after 48 hrs by MTT assay; type: functional; details: Mus musculus, Balb/c, T-cell, 48 h; in short: as §1
[3] = Immunosuppressive activity in Balb/c mouse B cells assessed as inhibition of LPS-induced cell proliferation at 10^-5 M after 48 hrs by MTT assay; type: functional; in short: as §1
[4] = Immunosuppressive activity in Balb/c mouse B cells assessed as inhibition of LPS-induced cell proliferation at 10^-4 M after 48 hrs by MTT assay; type: functional; in short: as §1
[5] = Cytotoxicity against in Balb/c mouse T cells at 10^-5 M after 48 hrs by MTT assay; type: cell-based; details: t-cell, 10 µM; in short: as §1
[6] = Immunosuppressive activity in Balb/c mouse B cells assessed as inhibition of LPS-induced cell proliferation at 10^-6 M after 48 hrs by MTT assay; type: functional; in short: as §1
[7] = Cytotoxicity against in Balb/c mouse T cells at 10^-6 M after 48 hrs by MTT assay; type: cell-based; details: t-cell, 1 µM; in short: as §1
[8] = Cytotoxicity against in Balb/c mouse T cells at 10^-4 M after 48 hrs by MTT assay; type: cell-based; details: t-cell, 100 µM; in short: as §1
[9] = Immunosuppressive activity in Balb/c mouse T cells assessed as inhibition of concanavalin A-induced cell proliferation at 10^-6 M after 48 hrs by MTT assay; type: functional; details: Mus musculus, Balb/c, T-cell, 48 h; in short: as §1
[10] = Cytotoxicity against in Balb/c mouse B cells at 10^-5 M after 48 hrs by MTT assay; type: cell-based; details: 10 µM; in short: as §1
[11] = Cytotoxicity against in Balb/c mouse B cells at 10^-4 M after 48 hrs by MTT assay; type: cell-based; details: 100 µM; in short: as §1
[12] = Immunosuppressive activity in Balb/c mouse T cells assessed as inhibition of concanavalin A-induced cell proliferation at 10^-4 M after 48 hrs by MTT assay; type: functional; in short: as §1
[13] = Immunosuppressive activity in Balb/c mouse T cells assessed as inhibition of concanavalin A-induced cell proliferation at 10^-5 M after 48 hrs by MTT assay; type: functional; in short: as §1
[14] = Immunostimulant activity in Balb/c mouse B cells assessed as inhibition of LPS-induced cell proliferation at 10^-4 M after 48 hrs by MTT assay; type: functional; in short: as §1
[15] = Immunostimulant activity in Balb/c mouse B cells assessed as inhibition of LPS-induced cell proliferation at 10^-6 M after 48 hrs by MTT assay; type: functional; in short: as §1
[16] = Immunostimulant activity in Balb/c mouse T cells assessed as inhibition of concanavalin A-induced cell proliferation at 10^-5 M after 48 hrs by MTT assay; type: functional; in short: as §1

Structure (SMILES) | Activity [1] | inhibition at 100 µM [2] | inhibition at 10 µM [3] | inhibition at 100 µM [4] | Activity [5] | inhibition at 1 µM [6] | Activity [7] | Activity [8] | inhibition at 1 µM [9] | Activity [10] | Activity [11] | inhibition at 100 µM [12] | inhibition at 10 µM [13] | inhibition at 100 µM [14] | inhibition at 1 µM [15] | inhibition at 10 µM [16]
Cc1cc(OCc2cnnn2-c2cccc(Br)c2COc2cccc(Br)c2)c(C)c2c1CC[C@H]1[C@H](C)C(=O)O[C@@H]21 | Toxic | 2.5% | 16.7% | 17.5% | Non-toxic | 24.2% | Toxic | Non-toxic | 14.2% | Non-toxic | Non-toxic |  |  |  |  | 
Cc1cc(OCc2cnnn2-c2cccc(I)c2)c(C)c2c1CC[C@H]1[C@H](C)C(=O)O[C@@H]21 | Non-toxic |  | 20% | 15.8% | Non-toxic | 15.8% | Non-toxic | Non-toxic | 15.8% | Non-toxic | Non-toxic | 3.15% | 20% |  |  | 
Cc1cc(O)c(C)c2c1CC[C@H]1[C@H](C)C(=O)O[C@@H]21 | Non-toxic | 80.5% | 23.9% |  | Non-toxic | 23.1% | Non-toxic | Non-toxic | 20.7% | Non-toxic | Non-toxic |  | 24.4% | 18.8% |  | 
Cc1cc(OCc2cnnn2-c2ccccc2C(F)(F)F)c(C)c2c1CC[C@H]1[C@H](C)C(=O)O[C@@H]21 | Non-toxic |  | 31.4% | 11.4% | Non-toxic |  | Non-toxic | Non-toxic | 7.14% | Non-toxic | Non-toxic | 22.9% | 30% |  | 62.9% | 
CC1=C2[C@H]3OC(=O)[C@@H](C)[C@@H]3CC[C@@]2(C)C=CC1=O [SANTONIN] | Non-toxic |  | 25.6% | -36.8% | Non-toxic | 23.1% | Non-toxic | Non-toxic | -40.2% | Non-toxic | Non-toxic | -6.09% |  |  |  | 3.65%
Cc1cc(OCc2cnnn2-c2cccc(O)c2)c(C)c2c1CC[C@H]1[C@H](C)C(=O)O[C@@H]21 | Toxic |  | 7.5% | 9.16% | Non-toxic | 19.2% | Toxic | Non-toxic | 5.83% | Non-toxic | Non-toxic | 10% |  |  |  | 22.5%
COc1ccc2cc(-n3nncc3COc3cc(C)c4c(c3C)[C@@H]3OC(=O)[C@@H](C)[C@@H]3CC4)ccc2c1 | Non-toxic |  | 94% | 28.2% | Non-toxic | 25.6% | Non-toxic | Non-toxic | 93.9% | Non-toxic | Non-toxic | 93.9% | 95.1% |  |  | 
Cc1cc(OCc2cnnn2-c2c(Br)ccc(I)c2F)c(C)c2c1CC[C@H]1[C@H](C)C(=O)O[C@@H]21 | Non-toxic |  | 50% | 11.4% | Non-toxic | 8.57% | Non-toxic | Non-toxic |  | Non-toxic | Non-toxic |  |  |  |  | 
Cc1cc(OCc2cnnn2-c2ccc(C=O)cc2)c(C)c2c1CC[C@H]1[C@H](C)C(=O)O[C@@H]21 | Non-toxic |  | 22.5% | 35% | Non-toxic | 24.2% | Non-toxic | Non-toxic | 5.83% | Non-toxic | Non-toxic | 20.8% | 6.66% |  |  | 
